Reference: ChEMBL document CHEMBL1148789, “Synthesis and biological activities of new checkpoint kinase 1 inhibitors structurally related to granulatimide” (J Med Chem, 2007)
The source made the active and inactive calls. The calls are words filed in the database; no cut-off is given here.

Key:
[1] = biological target: T1, Serine/threonine-protein kinase Chk1 (Homo sapiens) (UniProt O14757); assay: Inhibition of human Chk1 expressed in Sf9 cells at 10 uM
T1 sequence (whole entry): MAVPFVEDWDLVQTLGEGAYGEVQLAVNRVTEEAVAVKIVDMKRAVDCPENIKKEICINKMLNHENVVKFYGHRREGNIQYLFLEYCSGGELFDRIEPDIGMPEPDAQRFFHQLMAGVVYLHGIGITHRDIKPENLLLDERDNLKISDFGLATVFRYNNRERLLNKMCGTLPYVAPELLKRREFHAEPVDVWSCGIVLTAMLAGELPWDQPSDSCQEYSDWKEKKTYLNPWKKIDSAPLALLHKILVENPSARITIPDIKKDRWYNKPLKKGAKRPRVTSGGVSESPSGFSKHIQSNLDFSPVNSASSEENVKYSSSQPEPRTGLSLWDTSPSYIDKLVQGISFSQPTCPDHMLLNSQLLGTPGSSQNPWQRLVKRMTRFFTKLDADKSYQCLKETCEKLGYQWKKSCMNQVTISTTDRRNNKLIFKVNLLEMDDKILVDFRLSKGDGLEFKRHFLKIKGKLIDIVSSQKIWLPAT
Method in brief: (§1)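 Full-length human Chk1 with an N-terminal GST tag, purified from baculovirus-infected Sf9 cells or purchased. Stopped with orthophosphoric acid and captured on phosphocellulose filters for scintillation counting. Percent inhibition at 10 µM; IC50 from 12 concentrations over 6 logs, duplicate points averaged.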

HCT-116 = assay: Antiproliferative activity against human HCT116 cells […] by microculture tetrazolium assay; format: functional, cell-based
Method in brief: (§2)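 Human HCT116, human HT29 and murine L1210 tumour cells grown in RPMI 1640 with 10% fetal calf serum, 2 mM L-glutamine, penicillin/streptomycin and 10 mM HEPES pH 7.4. Compounds were taken from 10^-2 M DMSO stocks, diluted 1/100 in RPMI, and cells were exposed continuously to graded concentrations for four doubling times. MTT was added for 4 h at 37 °C and the formazan dissolved in DMSO. IC50 is the concentration lowering optical density 50% versus untreated cells.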

[2] = biological target: T2, Proto-oncogene tyrosine-protein kinase Src (Homo sapiens, UniProt P12931); assay: Inhibition of Src at 10 uM
Method in brief: (§3)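 Started by adding cosubstrate (40 µM ATP stock with [33P]γ-ATP); 20 min at 30 °C. Stopped with 0.85% orthophosphoric acid, filtered on phosphocellulose, washed, then scintillation counted. Percent inhibition at 10 µM; IC50 reported.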

[3] = biological target: T3, Serine/threonine-protein kinase Chk1 (Homo sapiens, UniProt O14757); assay: Inhibition of human Chk1 expressed in Sf9 cells; method in brief: as §1
T3 sequence (O14757 whole entry): T1 sequence (whole entry)

HT-29 = assay: Antiproliferative activity against human HT29 cells […] by microculture tetrazolium assay; format: functional, cell-based; method in brief: as §2
L1210 = assay: Antiproliferative activity against mouse L1210 cells after four doubling times by microculture tetrazolium assay
[4] = biological target: Protein kinase C alpha type (Homo sapiens) (UniProt P17252); assay: Inhibition of PKCalpha at 1 uM; values are per cent of control
Homo sapiens [5] = species: Homo sapiens; assay: Residual activity of CDK7/cyclin H at 1 uM
[6] = biological target: Mitogen-activated protein kinase 1 (Homo sapiens) (UniProt P28482); assay: Inhibition of MAPK1 at 1 uM; values are per cent of control
[7] = biological target: Ribosomal protein S6 kinase beta-1 (Homo sapiens) (UniProt P23443); assay: Residual activity of p70S6K at 1 uM
Homo sapiens [8] = species: Homo sapiens; assay: Residual activity of CaMKII at 1 uM
Homo sapiens [9] = species: Homo sapiens; assay: Residual activity of CDK1/cyclin B at 1 uM
[10] = biological target: Glycogen synthase kinase-3 beta (Homo sapiens) (UniProt P49841); assay: Inhibition of GSK3-beta at 1 uM; values are per cent of control
[11] = biological target: Dual specificity mitogen-activated protein kinase kinase 1 (Homo sapiens) (UniProt Q02750); assay: Residual activity of MEK1 at 1 uM
Homo sapiens [12] = species: Homo sapiens; assay: Inhibition of CDK2/cyclin A at 1 uM; values are per cent of control
[13] = biological target: Casein kinase I isoform delta (Homo sapiens) (UniProt P48730); assay: Inhibition of CK1delta at 1 uM; values are per cent of control
[14] = biological target: Cyclin-dependent kinase 5/CDK5 activator 1 (Homo sapiens) (UniProt Q00535+Q15078); assay: Residual activity of CDK5/p25 at 1 uM
[15] = biological target: RAC-alpha serine/threonine-protein kinase (Homo sapiens) (UniProt P31749); assay: Inhibition of PKBalpha at 1 uM; values are per cent of control
[16] = biological target: MAP kinase-activated protein kinase 2 (Homo sapiens) (UniProt P49137); assay: Residual activity of MAPKAPK2 at 1 uM
[17] = biological target: Glycogen synthase kinase-3 alpha (Homo sapiens) (UniProt P49840); assay: Inhibition of GSK3-alpha at 1 uM; values are per cent of control
[18] = biological target: Casein kinase II subunit alpha (Homo sapiens) (UniProt P68400); assay: Residual activity of CK2 at 1 uM
[19] = biological target: RAF proto-oncogene serine/threonine-protein kinase (Homo sapiens) (UniProt P04049); assay: Residual activity of cRAF at 1 uM
[20] = biological target: CDK9/cyclin T1 (Homo sapiens) (UniProt O60563+P50750); assay: Inhibition of CDK9/cyclin T1 at 1 uM; values are per cent of control
[21] = biological target: T1, Serine/threonine-protein kinase Chk1 (Homo sapiens); assay: Residual activity of Chk1 at 1 uM
Homo sapiens [22] = species: Homo sapiens; assay: Residual activity of PKA at 1 uM
[23] = biological target: T2, Proto-oncogene tyrosine-protein kinase Src; assay: Inhibition of Src; method in brief: as §3

T2 sequence (P12931 2-536 limits assumed): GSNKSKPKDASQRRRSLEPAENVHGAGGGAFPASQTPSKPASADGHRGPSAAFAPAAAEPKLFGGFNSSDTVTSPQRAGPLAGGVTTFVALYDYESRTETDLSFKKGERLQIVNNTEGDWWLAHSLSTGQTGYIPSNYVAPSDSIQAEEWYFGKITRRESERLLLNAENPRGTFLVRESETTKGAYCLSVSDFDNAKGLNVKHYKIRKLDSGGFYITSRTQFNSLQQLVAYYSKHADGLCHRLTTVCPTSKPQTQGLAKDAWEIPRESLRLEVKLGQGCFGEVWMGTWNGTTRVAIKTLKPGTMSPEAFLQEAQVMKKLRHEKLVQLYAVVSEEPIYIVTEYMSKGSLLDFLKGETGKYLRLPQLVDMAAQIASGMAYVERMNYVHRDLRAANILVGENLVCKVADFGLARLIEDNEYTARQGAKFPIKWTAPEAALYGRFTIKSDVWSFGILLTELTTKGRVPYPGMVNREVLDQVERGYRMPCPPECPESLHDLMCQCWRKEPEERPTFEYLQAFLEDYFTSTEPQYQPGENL
Glycogen synthase kinase-3 alpha (Homo sapiens), sequence (P49840 2-483 limits assumed): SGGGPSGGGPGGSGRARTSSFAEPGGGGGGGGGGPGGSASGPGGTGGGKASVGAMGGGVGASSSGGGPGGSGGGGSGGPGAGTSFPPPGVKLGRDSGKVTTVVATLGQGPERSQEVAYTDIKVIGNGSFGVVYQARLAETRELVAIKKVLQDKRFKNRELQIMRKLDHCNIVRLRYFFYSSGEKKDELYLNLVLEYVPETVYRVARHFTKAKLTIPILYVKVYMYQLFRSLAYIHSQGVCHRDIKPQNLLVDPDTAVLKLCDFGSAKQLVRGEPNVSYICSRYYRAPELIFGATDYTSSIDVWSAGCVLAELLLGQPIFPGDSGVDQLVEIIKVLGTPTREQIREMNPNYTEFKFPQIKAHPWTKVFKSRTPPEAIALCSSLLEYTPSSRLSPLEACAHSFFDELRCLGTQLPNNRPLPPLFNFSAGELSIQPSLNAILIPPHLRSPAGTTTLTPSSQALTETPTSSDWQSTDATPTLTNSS
Mitogen-activated protein kinase 1 (Homo sapiens), sequence (P28482 whole entry): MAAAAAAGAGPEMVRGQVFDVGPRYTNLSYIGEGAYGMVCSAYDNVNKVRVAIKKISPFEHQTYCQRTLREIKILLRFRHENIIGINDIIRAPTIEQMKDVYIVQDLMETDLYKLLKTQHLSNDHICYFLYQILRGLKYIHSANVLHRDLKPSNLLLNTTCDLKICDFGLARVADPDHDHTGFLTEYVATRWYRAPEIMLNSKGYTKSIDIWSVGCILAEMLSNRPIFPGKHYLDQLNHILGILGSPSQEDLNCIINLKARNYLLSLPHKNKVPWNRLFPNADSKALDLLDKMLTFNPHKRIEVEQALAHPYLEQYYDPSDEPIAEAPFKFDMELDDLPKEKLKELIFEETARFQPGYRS
Casein kinase I isoform delta (Homo sapiens), sequence (P48730 whole entry, looked up, canonical isoform): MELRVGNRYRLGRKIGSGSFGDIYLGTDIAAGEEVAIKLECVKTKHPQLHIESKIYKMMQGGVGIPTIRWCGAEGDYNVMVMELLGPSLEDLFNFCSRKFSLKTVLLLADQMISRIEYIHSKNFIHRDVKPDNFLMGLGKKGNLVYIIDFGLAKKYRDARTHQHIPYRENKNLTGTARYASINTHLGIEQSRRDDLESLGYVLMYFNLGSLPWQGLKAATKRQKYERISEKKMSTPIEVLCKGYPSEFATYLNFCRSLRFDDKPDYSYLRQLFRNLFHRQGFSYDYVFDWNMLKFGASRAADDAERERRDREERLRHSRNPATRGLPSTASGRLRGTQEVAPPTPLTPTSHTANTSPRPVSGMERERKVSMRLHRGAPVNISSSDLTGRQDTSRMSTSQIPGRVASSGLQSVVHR
Casein kinase II subunit alpha (Homo sapiens), sequence (P68400 whole entry, looked up): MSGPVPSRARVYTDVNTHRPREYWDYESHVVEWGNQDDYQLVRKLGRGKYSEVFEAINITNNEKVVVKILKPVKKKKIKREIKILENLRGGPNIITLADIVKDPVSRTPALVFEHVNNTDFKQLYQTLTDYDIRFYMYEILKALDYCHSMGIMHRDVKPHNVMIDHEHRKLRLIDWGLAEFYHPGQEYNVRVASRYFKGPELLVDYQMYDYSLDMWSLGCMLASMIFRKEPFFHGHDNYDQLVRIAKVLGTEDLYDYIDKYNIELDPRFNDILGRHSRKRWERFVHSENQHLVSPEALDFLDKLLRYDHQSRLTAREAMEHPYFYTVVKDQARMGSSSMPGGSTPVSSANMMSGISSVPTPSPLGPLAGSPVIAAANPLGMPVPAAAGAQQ
Cyclin-dependent kinase 5/CDK5 activator 1 (Homo sapiens), sequence (Q00535 whole entry): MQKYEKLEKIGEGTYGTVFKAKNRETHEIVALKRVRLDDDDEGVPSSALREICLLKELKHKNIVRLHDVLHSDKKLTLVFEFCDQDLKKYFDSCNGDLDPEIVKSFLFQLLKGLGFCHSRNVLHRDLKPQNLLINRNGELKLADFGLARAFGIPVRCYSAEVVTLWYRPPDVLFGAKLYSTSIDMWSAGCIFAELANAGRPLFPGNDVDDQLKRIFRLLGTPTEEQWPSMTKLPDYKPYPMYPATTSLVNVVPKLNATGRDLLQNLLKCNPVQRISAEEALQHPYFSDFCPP
Cyclin-dependent kinase 5/CDK5 activator 1 (Homo sapiens), sequence (Q15078 99-307 partner limits assumed): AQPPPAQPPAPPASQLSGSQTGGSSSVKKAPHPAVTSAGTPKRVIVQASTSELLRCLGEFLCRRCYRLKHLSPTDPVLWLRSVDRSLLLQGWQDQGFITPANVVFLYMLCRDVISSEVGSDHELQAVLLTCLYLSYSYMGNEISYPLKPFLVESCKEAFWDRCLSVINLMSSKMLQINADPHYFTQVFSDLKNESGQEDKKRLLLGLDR
RAF proto-oncogene serine/threonine-protein kinase (Homo sapiens), sequence (P04049 whole entry): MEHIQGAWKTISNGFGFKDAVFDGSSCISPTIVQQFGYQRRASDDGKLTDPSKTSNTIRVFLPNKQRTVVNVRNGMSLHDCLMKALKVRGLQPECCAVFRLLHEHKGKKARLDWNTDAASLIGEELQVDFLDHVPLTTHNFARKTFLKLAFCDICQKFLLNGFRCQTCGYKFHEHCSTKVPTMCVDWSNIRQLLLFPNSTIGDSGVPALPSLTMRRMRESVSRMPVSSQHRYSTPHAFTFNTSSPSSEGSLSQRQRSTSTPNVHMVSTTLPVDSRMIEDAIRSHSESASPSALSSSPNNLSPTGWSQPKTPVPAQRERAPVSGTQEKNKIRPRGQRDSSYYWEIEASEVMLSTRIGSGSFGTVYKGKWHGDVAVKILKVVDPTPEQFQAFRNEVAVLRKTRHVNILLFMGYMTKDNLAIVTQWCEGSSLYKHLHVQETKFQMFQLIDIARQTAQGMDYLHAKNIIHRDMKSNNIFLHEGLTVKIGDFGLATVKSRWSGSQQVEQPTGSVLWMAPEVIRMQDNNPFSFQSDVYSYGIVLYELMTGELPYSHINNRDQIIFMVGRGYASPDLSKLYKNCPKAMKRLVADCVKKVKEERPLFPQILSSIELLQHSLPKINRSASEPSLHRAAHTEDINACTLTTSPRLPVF
MAP kinase-activated protein kinase 2 (Homo sapiens), sequence (P49137 whole entry, looked up): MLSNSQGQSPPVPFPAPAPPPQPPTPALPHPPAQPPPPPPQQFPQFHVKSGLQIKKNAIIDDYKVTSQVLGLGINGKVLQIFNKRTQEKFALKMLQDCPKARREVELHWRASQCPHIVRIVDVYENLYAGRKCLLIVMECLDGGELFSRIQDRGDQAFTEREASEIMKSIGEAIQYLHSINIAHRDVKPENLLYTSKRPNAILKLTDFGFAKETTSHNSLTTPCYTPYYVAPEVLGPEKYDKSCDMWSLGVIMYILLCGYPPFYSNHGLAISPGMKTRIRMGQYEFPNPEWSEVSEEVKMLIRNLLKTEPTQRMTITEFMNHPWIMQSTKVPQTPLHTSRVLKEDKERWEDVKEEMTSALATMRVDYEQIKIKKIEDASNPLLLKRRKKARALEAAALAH
Ribosomal protein S6 kinase beta-1 (Homo sapiens), sequence (P23443 whole entry, looked up): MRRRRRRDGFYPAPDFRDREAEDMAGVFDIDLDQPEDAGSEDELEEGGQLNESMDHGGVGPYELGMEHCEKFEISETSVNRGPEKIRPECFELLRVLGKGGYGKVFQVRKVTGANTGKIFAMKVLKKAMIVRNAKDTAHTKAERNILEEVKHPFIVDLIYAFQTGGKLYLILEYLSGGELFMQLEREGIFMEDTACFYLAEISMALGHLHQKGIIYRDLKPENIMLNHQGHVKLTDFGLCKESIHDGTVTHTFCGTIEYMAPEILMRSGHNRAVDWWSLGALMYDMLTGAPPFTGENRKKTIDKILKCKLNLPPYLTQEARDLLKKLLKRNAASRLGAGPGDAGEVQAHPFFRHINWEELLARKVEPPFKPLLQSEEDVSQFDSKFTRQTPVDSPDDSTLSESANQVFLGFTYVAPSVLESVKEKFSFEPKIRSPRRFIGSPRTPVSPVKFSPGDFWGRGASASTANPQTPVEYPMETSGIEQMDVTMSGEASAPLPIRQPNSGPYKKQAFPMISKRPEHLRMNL

`Cc1ccc2[nH]c3c4c(=O)ccc(=O)c4c4c(=O)[nH]c(=O)c4c3c2c1` gave an inhibition [1] of 86%, an IC50 (HCT-116) of 0.7 µM and an inhibition [2] of 52.5%. The IC50 [3] was 0.107 µM and the IC50 (HT-29) was 20.6 µM.

`O=C1NC(=O)c2c1c1c(O)cccc1c1[nH]c3ccccc3c21` showed an inhibition [1] of 93%, an IC50 (HCT-116) of 17.5 µM and an inhibition [2] of 35%. For the same compound, the IC50 [3] was 0.904 µM and the IC50 (HT-29) was 46.4 µM.

`O=c1ccc(=O)c2c1c1[nH]c3ccccc3c1c1c(=O)[nH]c(=O)c21` gave an inhibition [1] of 86% and an IC50 [3] of 0.269 µM.

With `O=C1NC(=O)c2c1c1c(O)ccc(OS(=O)(=O)O)c1c1[nH]c3ccccc3c21` the inhibition [1] was 62%, the IC50 (HCT-116) was greater than 50 µM and the IC50 [3] was 1.79 µM. The IC50 (HT-29) was 46 µM.

`Cc1ccc2[nH]c3c4c(OS(=O)(=O)O)ccc(O)c4c4c(c3c2c1)C(=O)NC4=O` gave an inhibition [1] of 70%, an IC50 (HCT-116) greater than 40 µM and an IC50 [3] of 0.893 µM. For the same compound, the IC50 (HT-29) was 50 µM.

For `O=C1NC(=O)c2c1c1c(c3[nH]c4ccccc4c23)C(=O)CCC1`, the inhibition [1] was 15.3%, the IC50 (HCT-116) was 1.1 µM and the inhibition [2] was 8.5%. The IC50 (HT-29) was 15.5 µM.

For `O=C1NC(=O)c2c1c1c(O)ccc(O)c1c1[nH]c3ccccc3c21`, the inhibition [1] was 96%, the inhibition [2] was 2.5% and the IC50 [3] was 0.311 µM.

With `O=C1CCc2c1c1c(c3c2[nH]c2ccccc23)C(=O)NC1=O` the inhibition [1] was 72%, the IC50 (L1210) was 58.4 µM and the IC50 (HCT-116) was 9.7 µM. The Activity [2] was “inactive”, the IC50 [3] was 0.043 µM and the IC50 (HT-29) was 16.1 µM.

For `O=c1[nH]c(=O)c2c1c1[nH]c3ccccc3c1c1c(=O)[nH]c(=O)c21` [BIS-IMIDE A], the inhibition [1] was 94.4%, the Activity [2] was “inactive” and the IC50 [3] was 0.02 µM.

For `O=c1ccc(=O)c2c1c1[nH]c3ccc(O)cc3c1c1c(=O)[nH]c(=O)c21`, the residual activity [4] was 66%, the residual activity (Homo sapiens [5]) was 87% and the residual activity [6] was 77%. The residual activity [7] was 27%, the residual activity (Homo sapiens [8]) was 40% and the residual activity (Homo sapiens [9]) was 85%. For the same compound, the residual activity [10] was 19%, the residual activity [11] was 98% and the inhibition [1] was 95%. It also gave an IC50 (L1210) of 8.4 µM, an IC50 (HCT-116) of 15.4 µM and a residual activity (Homo sapiens [12]) of 62%. The residual activity [13] was 16%, the residual activity [14] was 33% and the residual activity [15] was 87%. For the same compound, the residual activity [16] was 73%, the residual activity [17] was 3% and the residual activity [18] was 92%. The inhibition [2] was 63%, the IC50 [3] was 0.027 µM and the IC50 (HT-29) was 50.6 µM. It also gave a residual activity [19] of 102%, a residual activity [20] of 61% and a residual activity [21] of 22%. For the same compound, the residual activity (Homo sapiens [22]) was 103%.

With `O=C1NC(=O)c2c1c1[nH]cnc1c1[nH]c3ccccc3c21` [GRANULATIMIDE] the IC50 [23] was 0.35 µM, the inhibition [2] was 58% and the IC50 [3] was 0.081 µM.

`CC(C)(C)C(=O)Oc1ccc(O)c2c3c(c4c5ccccc5[nH]c4c12)C(=O)NC3=O` showed an inhibition [1] of 66%, an IC50 (HCT-116) of 8.76 µM and an IC50 [3] of 3.7 µM. For the same compound, the IC50 (HT-29) was 7.28 µM.

In the case of `O=C1NC(=O)c2c1c1c(O)ccc(O)c1c1[nH]c3ccc(O)cc3c21`, the inhibition [1] is reported as 94%, the IC50 (L1210) is reported as 1.4 µM and the IC50 (HCT-116) is reported as 2.7 µM. For the same compound, the IC50 [23] was 5.4 µM, the inhibition [2] was 83.5% and the IC50 [3] was 0.023 µM. The IC50 (HT-29) was 26.4 µM.

For `Cc1ccc2[nH]c3c4c(O)ccc(O)c4c4c(c3c2c1)C(=O)NC4=O`, the residual activity [4] was 102%, the residual activity (Homo sapiens [5]) was 90% and the residual activity [6] was 95%. For the same compound, the residual activity [7] was 42%, the residual activity (Homo sapiens [8]) was 34% and the residual activity (Homo sapiens [9]) was 86%. It also gave a residual activity [10] of 60%, a residual activity [11] of 96% and an inhibition [1] of 99%. For the same compound, the IC50 (HCT-116) was 1.6 µM, the residual activity (Homo sapiens [12]) was 69% and the residual activity [13] was 100%. The residual activity [14] was 28%, the residual activity [15] was 87% and the residual activity [16] was 57%. The residual activity [17] was 32%, the residual activity [18] was 108% and the IC50 [3] was 0.161 µM. For the same compound, the IC50 (HT-29) was 3.8 µM, the residual activity [19] was 93% and the residual activity [20] was 117%. For the same compound, the residual activity [21] was 12% and the residual activity (Homo sapiens [22]) was 117%.
